Shown are actives, neighbours in structure and some others; about 1.9% of the full set was active somewhere.
Rev-RRE block: HIV-1 Rev-RRE binding inhibitors, primary screen, biochemical, FRET, protein-RNA interaction; P05866; Rev peptide-RRE RNA binding; inhibition, % at 8 µM; actives 0.79% (n = 97,000); AID 704, 2007;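 active means inhibition above the screen-wide mean plus 3 SD, cut at about 35% in these data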;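 further: 0% = median DMSO wells and 100% = median Neomycin B control wells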
Target sequence (P05866 whole entry, looked up): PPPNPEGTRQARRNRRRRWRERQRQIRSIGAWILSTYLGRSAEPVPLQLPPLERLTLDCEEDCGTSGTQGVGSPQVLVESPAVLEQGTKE
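Assay system: Labelled RRE RNA duplex and labelled Rev peptide | Times: 5 min preincubation and 15 min binding, 25 °C | Detection: FRET, ex 480 nm, em 540 and 671 nm | Evaluation: % inhibition of FRET ratio versus controls | Benchmarks: DMSO wells as 0% and neomycin B wells as 100% inhibition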
FAK blocker: FAK kinase inhibitors, primary screen, biochemical | Focal adhesion kinase 1 (Homo sapiens), Q05397 | actives 0.84% (n = 97,000) | inhibition, %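 (tested at 7 µM)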 | biochemical FAK kinase activity assay | AID 727, 2007; in the data active means inhibition above about 19%;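 further: 0% = DMSO and 100% = reference compound high control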
LYP act: LYP phosphatase activators, primary screen, biochemical, DiFMUP fluorescence, 2 µM; Tyrosine-protein phosphatase non-receptor type 22 (Homo sapiens), Q9Y2R2; recombinant LYP; 0 = plate median, 100 = signal doubled; activation, % at 2 µM; actives 0.11% (n = 96,000);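 active means activation at 2 µM above a set limit, the mean plus 5 SD, cut at about 37% in these data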
EphB4 antag: EphB4-ephrin-B2 interaction antagonists, primary screen, biochemical, TNYL-RAW peptide probe, fluorescence polarization; inhibition, % at 7 µM; actives 0.15% (n = 97,000); EphB4 LBD / TNYL-RAW-Alexa532 peptide;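 active means inhibition above the screen-wide mean inhibition plus 3 SD, cut at about 15% in these data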;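 further: 0% = DMSO wells and 100% = excess unlabeled TNYL-RAW peptide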
LYP inh 2: PTPN22 phosphatase inhibitors, primary screen, biochemical, DiFMUP fluorescence, 2 µM | recombinant LYP catalytic domain | actives 0.21% (n = 96,000) | AID 640, 2007 | inhibition, % at 2 µM | Tyrosine-protein phosphatase non-receptor type 22 (Homo sapiens), Q9Y2R2;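 active means inhibition at 2 µM at or above a set limit, the screen mean plus 3 SD, cut at about 24% in these data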;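 further: 0% = DMSO with enzyme and 100% = enzyme fully blocked by orthovanadate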
Active calls of the source: *; [ ] = dose if it differs, or a comment.

SMILES | Rev-RRE block | FAK blocker | LYP act | EphB4 antag | LYP inh 2
CCOC(=O)N1CCN(C2=Nc3cccc4cccc2c34)CC1 | 34 | -1 | -4 | 5 | 1
CC(C)OC(=O)CN1C(=O)S/C(=C/c2ccc(N3CCCCC3)o2)C1=O | 136*[fluorescence artefact?] | 1 | -6 | -2 | 5
O=C(O)CCCCCNc1nc(=S)[nH]c2ccccc12 | 8 | -2 | -24 | 0 | 27*
O=C(Nc1ccc2c(c1)OCCO2)C1CCN(C(=O)c2ccc(F)cc2)CC1 | -4 | -9 | 0 | -5 | 4
O=C(CNc1ccccc1)N/N=C/c1cc([N+](=O)[O-])ccc1N1CCCC1 | -1 | 1 | -3 | -3 | 8
COc1ccc(CCn2c(C)cc(C(=O)CSc3nnc(N)s3)c2C)cc1 | -2 | -6 | -7 | 16* | 8
CCOC(=O)c1sc(N)c(C#N)c1COC(=O)CNC(=O)c1ccccc1 | 51* | -2 | 4 | 0 | -5
CC(C)c1ccc2nc3sc(C(=O)N4CCc5ccccc5C4)c(N)c3cc2c1 | 57* | -8 | -4 | -4 | 7
CCOc1ccccc1NC(=O)CN(c1ccc(C)cc1)S(=O)(=O)c1c(C)noc1C | 8 | 4 | -24 | -6 | 27*
CCOc1ccc(N2C(=O)CS/C2=C(\C(Cl)=C(Cl)Cl)[N+](=O)[O-])cc1 | -2 | 0 | -25 | 1 | 26*
CCCN1C(=O)/C(=C/C=C2\N(CC)c3ccccc3C2(C)C)SC1=S | 136*[fluorescence artefact?] | -5 | 2 | 0 | 2
COC(=O)C1=C(N)Oc2cc(N(C)C)ccc2C1c1ccccc1OC (configuration not stated) | 37* | 3 | 12 | 1 | -14
Cc1ccc(NC(=O)CSc2nnc(-c3ccc(S(=O)(=O)N4CCCC4)cc3)o2)cc1C | 10 | -4 | 2 | 1 | -3
CC(C)CC(=O)NC(=S)NCCc1ccccc1 | -3 | 5 | -8 | 16* | 11
CC(C)NC(=O)c1sc2nc(-c3cccs3)cc(-c3cccs3)c2c1N | 11 | -2 | -18 | 4 | 20
O=c1oc(/C=C/c2ccccc2)nc2sc3c(c12)CCC3 | 38* | 0 | 2 | -3 | 0
Cc1ccc(-c2ccc(C(=O)O)[nH]2)cc1 | 13 | 7 | 4 | 16* | -4
Cc1ccc(Cn2nnc3c(=O)n(CC(=O)NCc4ccc5c(c4)OCO5)cnc32)cc1 | 1 | 0 | -3 | 3 | -3
O=C(c1nc2n(n1)C(c1ccc(Cl)cc1)C=C(c1ccccc1)N2)N1CCOCC1 (configuration not stated) | 118*[fluorescence artefact?] | 0 | 10 | -2 | -8
Cc1ccc(N=Cc2sc(O)c3ccccc23)c(C)c1 | 93*[fluorescence artefact?] | -7 | 2 | -4 | -1
CC1(C)CC(=O)C2=C(C1)Nc1ccccc1NC2c1nc2ccccc2[nH]1 (configuration not stated) | 0 | -7 | 3 | -9 | -6
Cc1c(O)c(CN2CCCC2)cc2c3c(c(=O)oc12)CCC3 | 4 | 3 | 8 | -6 | -10
CC(C)OC(=O)c1c2nc3ccccc3nc2n2c1[nH]c(=O)c1ccccc12 | 69* | 0 | -14 | 0 | 13
CCN1C(=O)C2(C(C#N)=C(N)Oc3cc(C)oc(=O)c32)c2ccccc21 (configuration not stated) | 6 | 1 | 3 | -2 | 0
CNc1nc2[nH]c(=O)c3c(c2s1)OC(N)=C(C#N)C3c1cccc(F)c1 (configuration not stated) | 99*[fluorescence artefact?] | -1 | 2 | -8 | 0
SMILES | Rev-RRE block | FAK blocker | LYP act | EphB4 antag | LYP inh 2
COc1ccc(Br)cc1C1NC(=O)NC(C)=C1C(=O)N(C)C (configuration not stated) | 10 | -1 | -1 | 5 | 1
Cc1ccc2nc3sc(C(=O)NCc4ccco4)c(N)c3cc2c1 | 37* | 3 | -6 | -5 | 6
COC(=O)CSc1nc2ccccc2nc1SCC(=O)OC | 6 | 3 | -12 | 3 | 10
CCN(CC)c1ccc2c(c1)OC(N)=C(C#N)C2c1cccnc1 (configuration not stated) | 121*[fluorescence artefact?] | 1 | 8 | -8 | -8
CC(C)(C)CC(=O)NC(=S)NCCc1ccccc1 | -4 | 3 | 0 | 2 | 3
Cc1ccc(NC(=O)/C(C#N)=C/c2ccc(C)s2)c(C)c1 | 37* | -1 | -6 | -2 | 6
Cc1nc2sc3c(NCc4ccco4)ncnc3c2c2c1COC(C)(C)C2 | 7 | 14 | 3 | 4 | -8
CCOc1cc(C)c(Cl)cc1S(=O)(=O)NCC1CCCO1 (configuration not stated) | 9 | -1 | 0 | 1 | 0
Cc1c(Cl)c(-c2n[nH]c(=S)n2-c2ccc(F)cc2)nn1C | 1 | -7 | -3 | -2 | 8
Cc1ccc2cc(COC(=O)C3CCCO3)c(=O)[nH]c2c1 (configuration not stated) | 4 | 0 | 14 | -1 | -8
Cc1nnc(NC(=O)c2ccc3c(c2)C(=O)N(CCC(C)C)C3=O)s1 | 0 | -4 | 10 | 0 | -7
O=c1[nH]c2ccccc2cc1-c1noc(-c2cccnc2)n1 | 9 | 7 | -8 | 7 | 7
N#Cc1c(-c2ccco2)cc(-c2ccccn2)nc1N | 5 | 11 | 8 | -2 | -9
Cc1cc(C(=O)CN2C(=O)c3cccc(N)c3C2=O)c(C)n1Cc1cccs1 | 8 | 0 | -5 | 8 | 2
O=C(CN1C(=O)C2CC=CCC2C1=O)Nc1nc2ccccc2[nH]1 (configuration not stated) | 4 | 2 | -7 | -4 | 4
COC(=O)C1=C(N)Oc2cc(C)n(CC3CCCO3)c(=O)c2C1c1ccccc1OC (configuration not stated) | 3 | 0 | -11 | -11 | 11
CS(=O)(=O)Nc1nc2n(n1)C(c1ccccc1)C=C(c1ccc(Br)cc1)N2 (configuration not stated) | 61* | 5 | -3 | 2 | 8
CCCn1c(Nc2ccc(Cl)cc2)nc2ccccc21 | 3 | 1 | -35 | -2 | 38*
O=C(CN1C(=O)NC2(CCCC2)C1=O)NCCC1=CCCCC1 | 0 | -3 | 11 | 16* | -8
O=C(Nc1nc2n(n1)C(c1ccc(Cl)cc1)CC(c1ccc(Cl)cc1)N2)c1ccco1 (configuration not stated) | 9 | 16 | -2 | 21* | 1
CN(Cc1cccs1)S(=O)(=O)c1cccs1 | 7 | 5 | 6 | -1 | -8
Cc1ccc(-c2c(C)n([O-])c3c([n+]2=O)CCCC3)o1 | 3 | 0 | 5 | 7 | -5
CCOc1cc(-c2ccc(N)c(OCC)c2)ccc1N | 84* | 0 | -2 | 1 | 4
Cc1ccc(-c2onc3ccc(C4(C)OCCO4)cc23)cc1 | -2 | 0 | 0 | 1 | -1

Source: PubChem BioAssay (several laboratories)
